We go through three molecules from publication PMC7686626 (The Journal of International Medical Research, 2020).

The nature of series [1]: Short-term stability of stock solutions at room temperature. The format is physicochemical. Conditions: stock solution in methanol, room temperature for 6 hours. In short, it runs like this: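 Stock solutions (2.0 mg·mL−1 in methanol) of each analyte and the taxol internal standard were held 6 hours at room temperature and then assayed by the validated HPLC–MS/MS method. A deviation within ±15% was taken as stable.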

Series [2] can be described thus: Pharmacokinetics study in rats after oral administration of HQCF extract. The series is classed as in vivo, rat. Particulars: for AUC(0-inf) / AUC(0-t) / Cmax / Tmax / half-life: male, Sprague-Dawley, rat, plasma, po, 1526.5 mg/kg; for shape of the plasma concentration–time curve: rats, after HQCF extract administration. In short, it runs like this: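 Male Sprague–Dawley rats (200 ± 20 g), acclimatised 7 days, fasted 12 h; n = 6 given extract water solution (0.2 g·mL−1) by gavage. Blood (~250 µL) from ophthalmic vein at 0–24 h; plasma spun at 16,060 × g, 10 min, 4°C. Plasma protein-precipitated with taxol internal standard; C18 gradient HPLC–ESI-MS/MS in SRM mode. Non-compartmental analysis; mean ± SD.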

Series [3] can be described thus: Stability of QC samples of the analytes in rat plasma. The series is classed as in vitro ADME. Conditions: storage conditions of Table 5. In short, it runs like this:
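Rat plasma QC samples at low, middle and high levels (n = 6 each) were held 4 h at room temperature, 24 h at 4°C, three freeze/thaw cycles (−80°C to room temperature) or 45 days at −80°C. Samples were protein-precipitated with taxol internal standard and run by HPLC–MS/MS SRM. A deviation within ±15% was taken as stable.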

By AUC(0-inf) is commonly meant the area under the concentration-time curve extrapolated to infinity. Read a high AUC(0-inf) as more exposure. A word on the AUC(0-t): it is exposure summed from dosing to a finite time, without extrapolation to infinity. In general, Cmax refers to the peak of the concentration-time curve. In general, Tmax refers to the time at which the peak concentration occurs. The half-life is how long it takes for the measured level to halve. Lower therefore signals fast loss. For the molecule `COc1ccc(-c2coc3cc(O)ccc3c2=O)cc1O` [CA, calycosin], the “Stock solution stability, accuracy” value in series [1] is given as 90.2%. Further, in series [2], the AUC(0-inf) turned out to be 1830 ± 416 ng·h/mL, the area under the curve AUC(0-t) was determined as 1680 ± 342 ng·h/mL, the Cmax worked out at 247 ± 32.3 ng/mL and the Tmax was 1.5 ± 0.4 h. For the same molecule, in series [2], the half-life is 6.28 ± 2.5 h and the “shape of the plasma concentration–time curve” value was “double-peak absorption phases”. The “Degradation in rat plasma under different experimental conditions” value in series [3] is recorded as “no significant degradation”.
For the molecule `CC(=O)O[C@H]1C(=O)[C@@]2(C)[C@H]([C@H](OC(=O)c3ccccc3)[C@]3(O)C[C@H](OC(=O)[C@H](O)[C@@H](NC(=O)c4ccccc4)c4ccccc4)C(C)=C1C3(C)C)[C@]1(OC(C)=O)CO[C@@H]1C[C@@H]2O` [IS, Taxol, reference compound], the “Stock solution stability, accuracy” value in series [1] was 102.4%.
As for `C[C@@]12C[C@@]3(O)O[C@@H](O1)[C@]1(COC(=O)c4ccccc4)[C@H]3C[C@@]12O[C@@H]1O[C@H](CO)[C@@H](O)[C@H](O)[C@H]1O` [PA, paeoniflorin], the “Stock solution stability, accuracy” value in series [1] turned out to be 105.4%. In series [2], the AUC(0-inf) was 762 ± 281 ng·h/mL, the AUC(0-t) is 410 ± 92.3 ng·h/mL, the Cmax turned out to be 117 ± 31.5 ng/mL and the Tmax came to 1.2 ± 0.6 h. In addition, in series [2], the half-life was 6.94 ± 2.8 h and the “shape of the plasma concentration–time curve” value is listed as “double-peak absorption phases”. Besides, in series [3], the “Degradation in rat plasma under different experimental conditions” value is “no significant degradation”.
